Assay results gathered from unrelated publications.
Compare with care: the assays were run in different laboratories.
PKN1: Serine/threonine-protein kinase N1 (PKN1, Homo sapiens, UniProt Q16512)
ADRB1: Beta-1 adrenergic receptor (ADRB1, Homo sapiens, UniProt P08588)
HDAC9: Histone deacetylase 9 (HDAC9, Homo sapiens, UniProt Q9UKV0)

N=c1c[n+](N2CCOCC2)[n-]o1 — KI (inactivation) (NAD-dependent protein deacylase sirtuin-5, mitochondrial (SIRT5, Homo sapiens, UniProt Q9NXA8); enzyme activity; inhibitor): 4 µM
COc1cc(-c2cncc3c2CN(C)Cc2cc(N4CCNCC4)ccc2-3)cc(OC)c1OC — remaining activity (PKN1; enzyme activity; inhibitor; 1 µM): 102%
CC(C)OC(=O)CNc1cccc(CN(Cc2ccc(-n3cccn3)cc2)S(=O)(=O)c2cccnc2)n1 — inhibition (ADRB1; ligand displacement; radioligand; 10 µM): 0%
CNc1ncc2c(/C=C/C(=O)N3CCC(OC)CC3)nn(Cc3cccc(C(F)(F)F)c3)c2n1 — remaining activity (Cyclin-dependent kinase 18, with cyclin Y (CDK18, Homo sapiens, UniProt Q07002); enzyme activity; inhibitor; radiometric; 1 µM): 99%
O=C(NO)c1cncc(OS(=O)(=O)Oc2ccc(-n3ccnc3)cc2)c1 — inhibition (HDAC9; enzyme activity; inhibitor; fluorescence; 10 µM): 49%
O=C(O)CNc1cccc(CN(Cc2ccc(-n3cccn3)cc2)S(=O)(=O)c2cccnc2)n1 — inhibition (ADRB1; ligand displacement; radioligand; 10 µM): 2%
C[C@H]1O[C@H](O[C@H]2[C@H](O)[C@@H](O)[C@@H](O[C@H]3[C@H](O)[C@@H](O)C(O)O[C@@H]3CO)O[C@@H]2CO)[C@H](O)[C@@H](O)[C@@H]1N[C@H]1C=C(CO)[C@@H](O)[C@H](O)[C@H]1O (some centres unmarked) — inhibition (Pancreatic alpha-amylase (Homo sapiens, UniProt P04746); enzyme activity; inhibitor; 200 µg/mL): 97.5%
O=C(NO)c1cc(F)cc(OS(=O)(=O)Oc2ccccc2)c1 — inhibition (HDAC9; enzyme activity; inhibitor; fluorescence; 10 µM): 33%
Cc1cc([C@@H](C)Nc2ccccc2C(=O)O)c2nc(N3CCC(F)(F)CC3)c(C#N)c(=O)n2c1 — remaining binding (NUAK family SNF1-like kinase 2 (NUAK2, Homo sapiens, UniProt Q9H093); binding; competition with immobilised ligand; 10 µM): 70%
C=CC(=O)N1CCC(COCC(=O)N2CCN(c3nc(-c4cnc(N)nc4C(F)F)nc(N4CCOC[C@@H]4C)n3)CC2)CC1 — remaining binding (PKN1; binding; competition with immobilised ligand; 1 µM): 100%
O=C(/C=C/c1cccc(OS(=O)(=O)Oc2ccc(C(F)(F)F)cc2)c1)NO — inhibition (HDAC9; enzyme activity; inhibitor; fluorescence; 10 µM): 13%
